Experimental findings from the EternaBench riboswitch data are described below.

This data set deals with MS2 coat protein. Put plainly: apparent Kd, MS2 coat protein; higher = weaker binding; RNA-MaP array; FMN 200 µM where present. A digest of the protocol:
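Designs were transcribed by stalled E. coli RNA polymerase on Illumina sequencing-chip clusters. They were titrated with SNAP-549-labelled MS2 coat protein from 0.7 or 1.5 nM, doubling to 3 µM, in 100 mM Tris-HCl pH 7.5, 80 mM KCl, 4 mM MgCl2, BSA, DTT, yeast tRNA and Tween-20, without and then with constant ligand. The apparent Kd is the median of filtered per-cluster fits after normalisation of green signal to red-channel RNA signal and control-cluster median Fmax.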

[1] abbreviates: designed as: ON switch for flavin mononucleotide, no ligand.
Where [2] appears, read: ligand present: flavin mononucleotide, designed as: ON switch for flavin mononucleotide.
Where [3] appears, read: designed as: OFF switch for flavin mononucleotide, no ligand.
Where [4] appears, read: ligand present: flavin mononucleotide, designed as: OFF switch for flavin mononucleotide.

“UGUUGUAUUACAGGAUAUCUAGUAUGUUUAUUUAGAGAAGGGUAUUCACAUGAGGAUCACCCAUGUAUAUACGAGGAAGUUGUG”: the “apparent Kd” value under setting [1] was found to be 39.1 nM and the “apparent Kd” value under setting [2] was found to be 42.5 nM.

With “GUAAAUCAUGUAGGAUAUGCAUGGCGAAGCUACGCAGAAGGACAUGAGGAUCACCCAUGUCUGUCCGUCUGCGAACAGACGGAC”, the “apparent Kd” value turned out to be 23.4 nM under setting [3] and 174 nM under setting [4].

For the sequence “AAAAGGUUAGGAUAUGCCCGCCGGGUGGGAAGGCCGGGUGGGUAGAAGGGACAUGAGGAUCACCCAUGUAAAAA”, the “apparent Kd” value under setting [3] stood at 48.6 nM and the “apparent Kd” value under setting [4] stood at 20 nM.

As for “AGCUAGAGAGGAUAUACGUGGAAAAAAAAAGUCUGAUCCCUACAUGAGGAUCACCCAUGUAGAAGGCUCUGGCA”, the “apparent Kd” value came to 30.9 nM under setting [3] and 15.1 nM under setting [4].

As to “GGAGGACGAAACAUGAGGAUCACCCAUGUGUUAUAAUUAAUAUAGGAUAUGUUUAUACUUUUUGGGCAGAAGGAUGAUAAUGUU”, the “apparent Kd” value worked out at 22.2 nM under setting [1] and 19.7 nM under setting [2]. As for “UAACCUCGCGUCAGGAUAUGCGAGGACUGUGACGUGCAGAAGGGACAUGAGGAUCACCCAUGUGAAAGAAUUAA”, the “apparent Kd” value runs as follows: under setting [3], 25.2 nM; under setting [4], 25.4 nM. Turning to “GUAUGAGCGAUAGGAUAUACUGAGAUUGAAUGGGUAGAAGGAUCUCUUGUGGGAAAGACAUGAGGAUCACCCAUGUCACGGACC”, the “apparent Kd” value stood at 186 nM under setting [1] and 100 nM under setting [2]. Taken in the same sequence, the figures for “GCUAGACGUCGAGGAUAUGGGUGUGCGAGUCUUGGCACUGGACAUGAGGAUCACCCAUGUCGCUUCCAGAAGGCGACGUCCCUA” were 38.6 nM and 6.39 nM. On to “AAAAAUGGAGGAUAUACAUGAGGAUCACCCAUGUGUGGCCAUACUAUGUGCUCGUCAGGUAGAAGGCCAAAAAA”, for which the “apparent Kd” value came to 28.7 nM under setting [3] and 46 nM under setting [4].

Take “UUGGUCAGUCAGAAGGCUACAUUACAUGAGGAUCACCCAUGUCAAAAGUAGAGGAUAUGAAGUUCGCCAUGGUAAGAGCCUGUC”: the “apparent Kd” value amounted to 34.7 nM under setting [1] and 6.26 nM under setting [2]. With “ACCUCACAUGAGGAUCACCCAUGUUAGGAUAUCUCGAUGCUCCACGGGCGGUAGCAUCAGAGAAGGAACGUGCU”, the “apparent Kd” value was 23.9 nM under setting [3] and 21.5 nM under setting [4]. As for “UUAUAUAAGGUGUAGCUAGACAUGCAAGAAGGGUGAAGAACAUGAGGAUCACCCAUGUAGACGGUACAGGAUAUUGAUUGACGA”, the “apparent Kd” value runs as follows: under setting [1], 340 nM; under setting [2], 166 nM. “GAACGCCUAGGAUAUACAUGAGGAUCACCCAUGUCGCCCAGUCCUGGAGUGACCUCUAGUAGAAGGAGGAAUAA”: the “apparent Kd” value by setting is: under setting [3], 480 nM; under setting [4], 135 nM. For “GGUCUAGGCGAAGGAUAUCCGUCGCGAGAUACUGGAGAAGGUCGCCUUGAUACAUGAGGAUCACCCAUGUGGCGGGUGAACCAA”, the “apparent Kd” value under setting [3] was 98.5 nM and the “apparent Kd” value under setting [4] was 19.3 nM. In the case of “CAGUCUACAGGAUAUACAUGAGGAUCACCCAUGUGUAUUCACUUUCAGUAGUCUUUAUGUAGAAGGGUAGACUG”, the “apparent Kd” value under setting [3] came to 15.9 nM and the “apparent Kd” value under setting [4] is 26.7 nM. With “CGAACUAAGUAGAAGGCUGUCUUAAAAUAGGACAGAGGAUAUACAUGAGGAUCACCCAUGUACUCCUUUAAUAAGUUUGAAAUA”, the “apparent Kd” value is 5.84 nM under setting [3] and 6.48 nM under setting [4]. For “GGUUGUCAUAGUCAUCCUUUCCGUACAUGAGGAUCACCCAUGUAGGAUAUGCUACUCACAGUGUGGCAGAAGGGCGUGUGUCUU”, the “apparent Kd” value under setting [4] turned out to be 19.4 nM.

For the sequence “GUAGCAUACCGAGGAUAUCUAUACCGGAAACGGACAUGAGGAUCACCCAUGUGGCGAAAGCCUUGGGAGAAGGCGGAAUGCUAC”, the “apparent Kd” value was 20.8 nM under setting [1] and 11.6 nM under setting [2].

Consider “AGGAAACAUGAGGAUCACCCAUGUAAAAAUAUGGGAGGAUAUGCGAAAAGAAACAAAGAAGCAGAAGGCCUAAGAA”, for which the “apparent Kd” value under setting [1] amounted to 89.8 nM and the “apparent Kd” value under setting [2] came out at 23.1 nM. Consider “GUCCUCUUGACAUGAGGAUCACCCAUGUAUUAUUUGUUAACUGAGGAUAUACUCUUAUUUUUUAUGUAGAAGGCAGAUUUGUUC”, for which the “apparent Kd” value is, setting by setting: under setting [3], 40.9 nM; under setting [4], 52.5 nM. Regarding “AACUCACAUGAGGAUCACCCAUGUGAGGAUAUGGUUUCGCUGGCCGUAGCCAGUGGAACCAGAAGGCGCAUGAU”, the “apparent Kd” value amounted to 20.1 nM under setting [3] and 20 nM under setting [4].

Take “AUUUGAAUCGUAGGAUAUCGCUUAAAUUUACCACGAGAAGGACGAACAUGAGGAUCACCCAUGUAACAUGGUGAAGAUAAUUUG”: the “apparent Kd” value reads like this: under setting [3], 31.6 nM; under setting [4], 120 nM.

Take “ACUUAUGAAGGAUAUACUGGCGACAUGCGCUCAACACGCGCACAUGAGGAUCACCCAUGUAGAAGGUCAAACAU”: the “apparent Kd” value under setting [3] worked out at 27.5 nM and the “apparent Kd” value under setting [4] amounted to 45.5 nM. With “GUGUAGAUAGGAUAUACAUGAGUCUAGCGAAGCUAGAUUCUACAUGAGGAUCACCCAUGUAGAAGGGUCUACAC”, the “apparent Kd” value runs as follows: under setting [3], 15.9 nM; under setting [4], 18.5 nM.

As to “AGAUCACAAAUUUGGGAUAGUAGUACAGAAGGCACGGAAGUACAUGAGGAUCACCCAUGUGUGGGUGAGGAUAUGUACUCACUA”, the “apparent Kd” value runs as follows: under setting [1], 217 nM; under setting [2], 14 nM. Consider “GUGAUACAUGAGGAUCACCCAUGUCAGGAUAUGAUACUAUGUACUUCGGUACAUAGUAUCAGAAGGGACAGUGA”, for which the “apparent Kd” value reads like this: under setting [3], 138 nM; under setting [4], 92.5 nM. Taken in the same sequence, the figures for “UGUGCCUCGAGAGGAUAUACAUGAGGAUCACCCAUGUAAGUAGAGGUGGAAACACCUCUACAAAUGUAGAAGGCUCGAGGCACA” were 20.6 nM and 58.3 nM. In the case of “CAUUAAUUGAUUAUUGUAUUUAUACAGGAUAUGUAACAUGAGGAUCACCCAUGUAUACAUGGGAAACAGAAGGGUAUAUAAAGA”, the “apparent Kd” value under setting [3] came out at 33.7 nM and the “apparent Kd” value under setting [4] was 29.9 nM. For the sequence “GCGAUUGCGUAGAAGGUACUAUAUAAUACACUGUAAGGAUAUACAUACAUGAGGAUCACCCAUGUAAAUGGAAUUUGCAAUCGC”, the “apparent Kd” value runs as follows: under setting [1], 6.93 nM; under setting [2], 6.41 nM. As for “CCGGAAAUACAGGAUAUCGUAUCGGAUACGAUACGAGAAGGGUAUACAUGAGGAUCACCCAUGUGUCCUACCGG”, the “apparent Kd” value under setting [3] amounted to 25.1 nM and the “apparent Kd” value under setting [4] was 32 nM. As for “ACCUGGACCACAGGAUAUCCCAAUGUUUUACAGGGAGAAGGGUGAGAGUAUGACAUGAGGAUCACCCAUGUUGUCCAGGCGGAA”, the “apparent Kd” value turned out to be 442 nM under setting [1] and 191 nM under setting [2].

Turning to “GAAGUAUCCAAUAACAUGAGGAUCACCCAUGUCAAAAGACGGGAGGAUAUUGAUCUGAAGAAGAUCAAGAAGGCCUGGUGCUAA”, the “apparent Kd” value by setting is: under setting [1], 19.2 nM; under setting [2], 11.1 nM. In the case of “GGAUGACAAAGUCAUCCAUAACGAACAUGAGGAUCACCCAUGUAGGAUAUGCAACUCAAAGAGUUGCAGAAGGACAUGUGCCUU”, the “apparent Kd” value runs as follows: under setting [3], 34.6 nM; under setting [4], 273 nM.

Regarding “GGAACCGCUCAGAAGGACAUGAGGAUCACCCAUGUAGGAUAUGACUCGGUCUUUACGUGGCGCCCUGCAUCAUCGUUAUCUGCU”, the “apparent Kd” value was 165 nM under setting [1] and 23.1 nM under setting [2]. With “AAGUCGUGAGGAUAUACAUGGAUAUACAUUUAUGUAAAACUACAUGAGGAUCACCCAUGUAGAAGGCACGAAUA”, the “apparent Kd” value under setting [3] was determined as 50.7 nM and the “apparent Kd” value under setting [4] was 128 nM. In the same order, the values of “GGCGGCAAUGAGAAGGGUCACAUGAGGAUCACCCAUGUGCUCUUCGCCGUGACAGGAUAUCAUCGCCGUCAGGUUAGAUUUUUG” are 7.26 nM and 26.1 nM.

As for “GCCUUAUCUGUCAGGAUAUACAAUAAAAUAUUUUUGUAGAAGGGACAUGAGGAUCACCCAUGUACAUUACAUUG”, the “apparent Kd” value by setting is: under setting [3], 42 nM; under setting [4], 262 nM. Consider “GGGAAGUGAGGAUAUAUGAGAGAGGCUGAACCGGACGAGAAGUAGAAGGCACAUGAGGAUCACCCAUGUAGGGA”, for which the “apparent Kd” value was 118 nM under setting [3] and 86 nM under setting [4]. Turning to “AUUAAUUAAUUAAUACAUGAGGAUCACCCAUGUAAUAAGAUCAAGGAUAUCAGCUCGAUUAGAGCUGAGAAGGUGAUCACAUGU”, the “apparent Kd” value is 772 nM under setting [1] and 223 nM under setting [2]. As to “GUAUGAGCGAUAGGAUAUACUGAGAUUGAAUGGGUAGAAGGAUCACUUGUGUGGAAGACAUGAGGAUCACCCAUGUUACGGGCC”, the “apparent Kd” value came out at 20.7 nM under setting [1] and 62.6 nM under setting [2]. “GGUGGCGUGAUAACGCUAGCUAUAACAUGAGGAUCACCCAUGUAGGAUAUCCCGCCGUGAGGGCGGGAGAAGGACAACCGAUGG”: the “apparent Kd” value reads like this: under setting [3], 28.5 nM; under setting [4], 30.8 nM. Turning to “ACAAGUUCACAUGAGGAUCACCCAUGUGGUCGCUAAUAUACCAGAAGGGUGGGUCCUAAUGAUGUACAGGAUAUGGAGUAGGCG”, the “apparent Kd” value under setting [1] stood at 198 nM and the “apparent Kd” value under setting [2] turned out to be 81.7 nM. Consider “ACAUGAGGAUCACCCAUGUGAUGAUCUCCCAUGUUAUAUUUCAGAAGGCUCGUGUGUUUGAUGAGAGAGGAUAUGGAAUAUACG”, for which the “apparent Kd” value under setting [3] was 377 nM and the “apparent Kd” value under setting [4] was determined as 258 nM. In the case of “AAUAACAGAGGAUAUACUGUUUUAUGUAUUUAUUAUUUUGAACAUGAGGAUCACCCAUGUAGAAGGCUGAUUAA”, the “apparent Kd” value under setting [3] was 33.3 nM and the “apparent Kd” value under setting [4] came to 28.4 nM. Consider “AUAGGCCUAGGAUAUACAUGAGGAUCACCCAUGUUAAUAUUUCAAUCAUGAUAAACGUGUAGAAGGAGGAAUAA”, for which the “apparent Kd” value reads like this: under setting [3], 25.9 nM; under setting [4], 28.6 nM. Take “CACUUCCCGUCAGGAUAUCGCCGUAGGUCCUCGGGUCUCGCCGUCAUACAUGAGGAUCACCCAUGUGAGAAGGGACGGGUUUCA”: the “apparent Kd” value came to 16.4 nM under setting [3] and 107 nM under setting [4]. For the sequence “UAUAUAAUAUUACACAUGAGGAUCACCCAUGUACAUGGGAUAGAGGAUAUACAAAUAUUAGUGGUGUAGAAGGUUAAUAUAUAU”, the “apparent Kd” value worked out at 266 nM under setting [3] and 71 nM under setting [4]. As for “AGGAUAGGAAAAUUUGUCCAUUGUACAGAAGGCCAACAUGAGGAUCACCCAUGUAAGAAAAGGAUGGAGGAUAUGUAUAGGGCC”, the “apparent Kd” value runs as follows: under setting [1], 37.6 nM; under setting [2], 10.6 nM.

The apparent Kd is the concentration giving half-maximal binding under the conditions of the assay.
